Ratio data for 22 molecules are collected here from ChEMBL document CHEMBL1153233, “Novel substituted (Z)-5-((N-benzyl-1H-indol-3-yl)methylene)imidazolidine-2,4-diones and 5-((N-benzyl-1H-indol-3-yl)methylene)pyrimidine-2,4,6(1H,3H,5H)-triones as potent radio-sensitizing agents” (2010).

In the experiment the test system is HT-29. Description: Radiosensitization activity against human HT-29 cells assessed as survival relative to control. The format is functional. The procedure, abridged:
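HT-29 colorectal adenocarcinoma cells exposed to analog at 25 µM (or DMSO vehicle) for 2 h at 37 °C, then irradiated with 4 Gy. Analog washed off, cells kept 14 days in fresh medium, colonies stained with crystal violet and counted. Surviving fraction taken as colonies over cells treated. Relative survival is survival with radiation plus analog divided by survival with radiation alone, with vehicle set at 1.0.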

Regarding `O=C1NC(=O)C(=Cc2cn(Cc3ccccc3)c3ccccc23)C(=O)N1`, the Ratio stood at 1.35. Turning to `O=C1NC(=O)C(=Cc2cn(Cc3ccc(Cl)cc3)c3ccccc23)C(=O)N1`, the Ratio came to 0.91. With `COc1ccc(Cn2cc(C=C3C(=O)NC(=O)NC3=O)c3ccccc32)cc1`, the Ratio amounted to 1.18. The figure for `O=C1NC(=O)C(=Cc2cn(Cc3ccccc3Br)c3ccccc23)C(=O)N1` is 1.14; for `O=C1NC(=O)/C(=C/c2cn(Cc3ccc(F)cc3)c3ccccc23)N1` it is 0.91; for `Cc1ccc(Cn2cc(/C=C3\NC(=O)NC3=O)c3ccccc32)cc1` it is 1.06.

Regarding `N#Cc1ccc(Cn2cc(C=C3C(=O)NC(=O)NC3=O)c3ccccc32)cc1`, the Ratio came out at 0.23. As to `COC(=O)c1ccc(Cn2cc(C=C3C(=O)NC(=O)NC3=O)c3ccccc32)cc1`, the Ratio is recorded as 0.64. For the molecule `O=C1NC(=O)/C(=C/c2cn(Cc3ccccc3)c3ccc(Cl)cc23)N1`, the Ratio was determined as 1.38. The figure for `O=C1NC(=O)/C(=C/c2cn(Cc3ccccc3Br)c3ccccc23)N1` is 1.18; for `Cc1ccc2c(c1)c(/C=C1\NC(=O)NC1=O)cn2Cc1ccccc1` it is 1.18. Consider `COc1ccc2c(c1)c(C=C1C(=O)NC(=O)NC1=O)cn2Cc1ccccc1`, for which the Ratio is 1.73. For `O=C1NC(=O)/C(=C/c2cn(Cc3ccccc3)c3ccc(Br)cc23)N1`, the Ratio is 1.06. For `O=C1NC(=O)/C(=C/c2cn(Cc3ccc([N+](=O)[O-])cc3)c3ccccc23)N1`, the Ratio came to 1.14. On to `N#Cc1ccc(Cn2cc(/C=C3\NC(=O)NC3=O)c3ccccc32)cc1`, for which the Ratio is on record as 1.53.

On to `O=C1NC(=O)C(=Cc2cn(Cc3ccc([N+](=O)[O-])cc3)c3ccccc23)C(=O)N1`, for which the Ratio is recorded as 0.44.

For the molecule `COC(=O)c1ccc(Cn2cc(/C=C3\NC(=O)NC3=O)c3ccccc32)cc1`, the Ratio turned out to be 1. On to `COc1ccc(Cn2cc(/C=C3\NC(=O)NC3=O)c3cc(Br)ccc32)cc1`, for which the Ratio is listed as 1.29. The figure for `O=C1NC(=O)/C(=C/c2cn(Cc3ccc(Cl)cc3)c3ccccc23)N1` is 1.44; for `O=C1NC(=O)/C(=C/c2cn(Cc3ccccc3)c3ccccc23)N1` it is 1.3. The same measure for `O=C1NC(=O)C(=Cc2cn(Cc3ccccc3)c3ccc(Cl)cc23)C(=O)N1`: 1.38; for `COc1ccc2c(c1)c(/C=C1\NC(=O)NC1=O)cn2Cc1ccccc1`: 1.38.
